The list is not random: actives were taken first. Their share in the collection is about 3.4%.
p97 ATPase inh: human p97 ATPase inhibition; P55072; recombinant p97 ATPase, Kinase-Glo ATP luminescence, 3 h; inhibition, % at 8 µM; hit rate 0.42% among 220,000; in the data active = inhibition above about 15%
PKD1 inh: PKD1 (human) kinase inhibition; hit rate 0.056% among 200,000; PKD1 kinase fluorescence polarization assay; Q15139; inhibition, % (test concentration not listed); in the data active = inhibition above about 50%
Redox H2O2 prof: compounds producing H2O2 with reducing agent – biochemical, NIH compound library profiling, artefact control for MLSCN library redox annotation, primary screen; activation, % at 10 µM; DTT-dependent redox cycling H2O2, phenol red/HRP absorbance; 100% = 100 µM peroxide control, 0% = buffer; hit rate 0.03% among 200,000;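 active = activation of at least 50% relative to the plate's high and low controls in the primary single-dose screen; inactive = activation below 50%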;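 also: compound incubated with DTT at 0.8 mM final as the reducing agent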
ROMK primary: human ROMK K+ channel modulation, primary screen | P48048 | Tet-inducible ROMK, thallium flux fluorescence; actives lie on both sides | B-score at 10 µM | hit rate 2% among 130,000;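 active = signal ratio slope over the read window, or its plate-corrected B-score, at least 3 SD from the plate mean, either direction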;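 also: B-score of the F/F0 ratio slope over 7 to 12 s after thallium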
KCC2 mod: modulators of human KCC2 chloride dependent transport | Q9H2X9 | KCC2 cells, thallium flux FluoZin-2 fluorescence | B-score of Tl+ flux slope (higher = more flux/activation; lower = inhibition) at 10 µM | hit rate 2.2% among 190,000 | AID 1456;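 active = thallium flux slope and its plate-corrected score both differing from the plate sample mean at a set confidence after two filtering rounds, in either direction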;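 also: slope of fluorescence scaled to starting intensity during 10 to 20 s after thallium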
MDM2 E3 inh: inhibitors of human Mdm2 E3 ubiquitin ligase; Q00987; signal enhancement, % at 5 µM; hit rate 0.11% among 210,000; cell-based MDM2 ubiquitination luciferase reporter, 2 h; 0 = plate control, 100 = twice control, blank-subtracted;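 active = signal enhancement of 30% or more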;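 also: luminescence tracks abundance of the self-degrading MDM2-luciferase fusion protein; higher signal means inhibition of MDM2 E3 ligase activity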
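Assay system: stable mammalian line carrying autodegrading MDM2–luciferase fusion reporter; amount: 2000 cells seeded into each well; buffer or medium: DMEM; benchmarks: plate control and blank wells; signal: luciferase luminescence; timing: 2 h compound exposure at 37 °C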
ROMK hit retest: confirmation of human ROMK potassium channel modulators | hit rate 54% among 3,000 | shares compounds with ROMK primary | normalized thallium flux (F/F0 slope) at 10 µM | ROMK thallium flux, fluorescence ratio; hits give low values;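 active = Flux at 10 µM at least 3 SD below or above vehicle control mean in one or both replicates; inconclusive = no clear call, values can overlap the other calls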
Each line names hits and unclear results; the compound was inactive in the other large screens (follow-up assays come after a bar, where shown).

COc1ccc(-n2c(-c3cnccn3)n[nH]c2=S)cc1	none (no result: ROMK primary) | ROMK hit retest inactive
N=C1C(c2nc3ccccc3[nH]2)=C(O)CN1c1ccc(CC(=O)O)cc1	none
O=c1cc(-c2ccccc2[N+](=O)[O-])oc2ccccc12	ROMK primary 2.4 | ROMK hit retest inactive
CC(C)c1ccc(/C=C/C(=O)NC2CCCCC2)cc1	none (no result: ROMK primary)
O=C(Cn1c(SCC(=O)N2CCc3ccccc3C2)nc2ccccc21)NC1CCCC1	none (no result: ROMK primary)
CCN(CC)Cc1c(O)ccc2c([N+](=O)[O-])c(C)n(-c3ccc(OC)cc3)c12	ROMK primary -4.8 | ROMK hit retest inconclusive
O=c1c2cc(N3CCOCC3)ccc2[nH]c(=S)n1Cc1cccc(Cl)c1	none (no result: ROMK primary, KCC2 mod) | ROMK hit retest inactive
CS(=O)c1ccccc1-c1nc(-c2cccc(Cl)c2)no1 (stereo not given)	none
CC(C)CCOC(=O)C[N+](C)(C)CCOC1CC2CCC1(C)C2(C)C (stereo not given)	ROMK primary -4.1 | ROMK hit retest 0.052
COCC(=O)N(c1ccccc1)C(C)C(=O)OC (stereo not given)	none
Cn1c(-[n+]2c(-c3ccccc3)cc(-c3ccccc3)cc2-c2ccccc2)nc2cc([N+](=O)[O-])ccc21	none (no result: ROMK primary) | ROMK hit retest 0.06
CCn1c(/C=C/Nc2ccccc2)[n+](CC)c2cc(Cl)c(Cl)cc21	ROMK primary -3.9 | ROMK hit retest 0.044
CCc1ccc2[nH]c(=O)c(CN(Cc3ccccc3OC)C(=O)Nc3ccccc3OC)cc2c1	ROMK primary 0.96 | ROMK hit retest inactive
O=C(Cc1ccccc1)NCc1ccc(-n2cccc2)cc1	ROMK primary 2.5 | ROMK hit retest inactive
Cn1nc(C(=O)N2CCN(C(c3ccccc3)c3ccccc3)CC2)c2ccccc2c1=O	none (no result: PKD1 inh, Redox H2O2 prof, ROMK primary) | ROMK hit retest 0.06
O=C(CSc1ncccc1-c1nc2ccccc2[nH]1)Nc1ccc2c(c1)OCCO2	none
Cc1cc(NC(=O)/C=C/C(=O)N(CC(=O)NC2CCCC2)c2cccc3ccccc23)no1	ROMK primary -4 | ROMK hit retest 0.056
CC(=O)NS(=O)(=O)c1ccc(NC(=O)CSc2ccccc2)cc1	none (no result: PKD1 inh, Redox H2O2 prof, ROMK primary) | ROMK hit retest inactive
COc1ccc2c(c1)c(C(=O)N1CCN(C)CC1)c(C)n2-c1ccccc1	none
COc1cc(C(=O)OCCN2CCCCC2)ccc1O	none (no result: KCC2 mod)
COC(=O)c1ccc(NC(=O)c2snnc2-c2ccccc2)cc1	none
Cc1ccc(SCCN)cc1C	ROMK primary -3 | ROMK hit retest 0.068
CCn1cc(C(=O)NCc2ccc(C)o2)c2cc(OC)c(OC)cc2c1=O	none (no result: ROMK primary) | ROMK hit retest inconclusive
Cn1c(=O)c([N+](=O)[O-])c(Cl)c2ccccc21	ROMK primary -5.1 | ROMK hit retest 0.049
Cc1nonc1NC(=O)CSc1nnc(-c2ccoc2C)n1-c1cccc(Cl)c1	none (no result: ROMK primary)
COc1ccc(-c2cc3ccccc3n2CC(O)CN2CCC(C)CC2)cc1 (stereo not given)	ROMK primary -2 | ROMK hit retest 0.057
O=C(Nc1cccc(N=Cc2cc(Cl)cc(Br)c2O)c1)c1ccco1	ROMK primary 4.1 | ROMK hit retest 0.11
CCOC(=O)c1ccc(NC(=S)Nc2ccccc2)cc1	none (no result: ROMK primary)
CCCN(CCC)C(=O)CC(c1ccc(F)cc1)c1ccco1 (stereo not given)	none
CC1=NN(C(=O)c2ccccc2)C(O)(c2ccc(Br)cc2)C1 (stereo not given)	none (no result: PKD1 inh, Redox H2O2 prof, ROMK primary)
COc1ccc(-c2c(C#N)sc(C(N)=O)c2-c2ccc(OC)cc2)cc1	none (no result: PKD1 inh, Redox H2O2 prof, ROMK primary)
Cc1cccc(NC(=O)NCc2ccc3[nH]c(C)cc3c2)c1	none
COC(=O)c1sccc1NC(=O)C1CC=CCC1C(=O)O (stereo not given)	none (no result: ROMK primary)
CCOC(=O)c1c(C)c(C(=O)Nc2ccc(N(C)C)cc2)c(C)n1CC	none (no result: ROMK primary)
COc1ccc(NC(=O)COC(=O)CCCc2c[nH]c3ccccc23)cc1OC	none (no result: ROMK primary)
Cc1nc2cc(C(=O)OCC(=O)NC34CC5CC(CC(C5)C3)C4)ccc2n1-c1ccccc1	ROMK primary -3 | ROMK hit retest 0.065
CN1CC=C2C(C#N)=C(N)C(C#N)(C#N)[C@H](c3cccc(Cl)c3)C2C1 (stereo not given in full)	ROMK primary -3.8 | ROMK hit retest 0.045
COc1cccc(CNCCNC(=O)c2ccco2)c1OC	ROMK primary 2.9 | ROMK hit retest inactive
O=Cc1ccc(-c2ccccc2OC(F)(F)F)o1	ROMK primary 3.8 (no result: KCC2 mod) | ROMK hit retest 0.11
Cc1ccc2[nH]c3c(N4CCCCCC4)ncnc3c2c1	ROMK primary -4 (no result: KCC2 mod) | ROMK hit retest 0.058
N#CC1=C(N)C(C#N)(C#N)C(c2ccc[nH]2)C2CCCC=C12 (stereo not given)	ROMK primary -6.5 | ROMK hit retest 0.053
C=CCNC(=O)CCCCC(=O)NCC=C	none (no result: ROMK primary)
CCCCCCCOC(=O)C[N+](C)(C)CCOC1CC2CCC1(C)C2(C)C (stereo not given)	none (no result: ROMK primary) | ROMK hit retest 0.043
CCOc1ccc(N=Cc2c(O)c3ccccc3oc2=O)cc1	none
CCCc1nnc(NC(=O)c2cccnc2)s1	none (no result: PKD1 inh, Redox H2O2 prof)
Cc1ccc(C)c(S(=O)(=O)N/N=C2/CCCc3ccccc32)c1	none
CNC(=S)NNC(=O)c1cccs1	none (no result: PKD1 inh, Redox H2O2 prof)
O=C(Nc1cccc(Cl)c1)c1ccc(F)c(S(=O)(=O)NCc2ccc3c(c2)OCO3)c1	none
COc1ccc(C2=CSC3=NNC4(CCCCC4)NN23)cc1	none
Cc1ccc(NC(=O)c2ccc3c(c2)[nH]c(=O)n3C(C)C)cc1	ROMK primary 2.9 | ROMK hit retest inactive
O=c1ccc(NS(=O)(=O)c2ccccc2Cl)cn1Cc1ccc(Cl)c(Cl)c1	none
COc1ccc(C(=O)/C=C/c2cn(CC(O)CN3CCN(C)CC3)c3ccccc23)cc1OC (stereo not given)	none (no result: PKD1 inh, Redox H2O2 prof, ROMK primary) | ROMK hit retest 0.059
Cc1nn(-c2ccccc2)c(Cl)c1/C=C(\C#N)C(=O)NC(C)C	none (no result: ROMK primary) | ROMK hit retest 0.038
COc1ccc(CN2CCN(CC(O)Cn3c4ccccc4c4ccccc43)CC2)cc1 (stereo not given)	ROMK primary -3.6 | ROMK hit retest 0.06
